Results of several laboratories.
CYP1A2: Cytochrome P450 1A2 (CYP1A2, Homo sapiens, UniProt P05177)

| SMILES | tested on | test | test system | conditions | endpoint | value |
| --- | --- | --- | --- | --- | --- | --- |
| OC[C@H]1O[C@@H](c2cc(Cc3ccc(C4CC4)cc3)c(Cl)c3c2CCO3)[C@H](O)[C@@H](O)[C@@H]1O |  |  | human, plasma | oral, 0.3 mg, single dose, fasted | Vd/F | 167 L |
| C[C@@H](Oc1ccc(S(C)(=O)=O)cc1C(=O)N1C[C@@H]2C[C@]2(c2cc(C(F)(F)F)on2)C1)C(F)(F)F |  |  | human, plasma | oral, 10 mg, single dose, fasted | Vd/F | 273 L |
| O=C1C(=O)c2cccnc2-c2ncccc21.O=C1C(=O)c2cccnc2-c2ncccc21.O=C1C(=O)c2cccnc2-c2ncccc21.[Cu+2].[O-][Cl+3]([O-])([O-])[O-].[O-][Cl+3]([O-])([O-])[O-] | Vero | cell growth or viability, MTT |  | 72 h | CC50 | > 200 µM |
| CC[C@H](C)[C@@H]([C@@H](CC(=O)N1CCC[C@H]1[C@H](OC)[C@@H](C)C(=O)N[C@@H](Cc1ccccc1)C(=O)NCCCO)OC)N(C)C(=O)[C@@H](NC(=O)[C@H](C(C)C)N(C)C)C(C)C | Cytochrome P450 3A4 (CYP3A4, Homo sapiens, UniProt P08684) | enzyme activity, inhibitor | human, liver microsomes |  | IC50 | 43.6 µM |
| COc1ccc2c(c1)CN(C(=O)CCN1CCC(Cc3ccccc3)CC1)CC[S@@+]2[O-] |  |  | male human, plasma | intravenous, 0.15 mg/kg, healthy volunteers | Vd | 86.7 L |
| CC(=O)O[C@H]1[C@H](O[C@H]2CC[C@]34C[C@]35CC[C@]3(C)[C@@H]([C@@]6(C)CC[C@@H](C(C)(C)O)O6)[C@@H](O)C[C@@]3(C)[C@@H]5C[C@H](O[C@@H]3O[C@H](CO)[C@@H](O)[C@H](O)[C@H]3O)[C@H]4C2(C)C)OC[C@@H](O)[C@@H]1O | CYP1A2 | enzyme activity, inhibitor | human, liver microsomes |  | IC50 | > 200 µM |
| NS(=O)(=O)c1ccc(-c2ccc(Nc3ccncc3)cc2)cc1 | BHK-21 | cell growth or viability, MTT |  | 100 µM | viability | 76% |
| CC(=O)O[C@@H]1[C@@H](O)[C@H](O[C@H]2CC[C@]34C[C@]35CC[C@]3(C)[C@@H]([C@@]6(C)CC[C@@H](C(C)(C)O)O6)[C@@H](O)C[C@@]3(C)[C@@H]5C[C@H](O[C@@H]3O[C@H](CO)[C@@H](O)[C@H](O)[C@H]3O)[C@H]4C2(C)C)OC[C@H]1O | CYP1A2 | enzyme activity, inhibitor | human, liver microsomes |  | IC50 | > 200 µM |
| N#Cc1cccc(-c2ccc3ncc(-c4cc(F)cc(F)c4)c(N4CCC(N)CC4)c3c2)c1O |  |  | human, plasma | oral, 20 mg, single dose | Vd/F | 300 L |
| CN(C)C(=O)c1cc2cnc(Nc3ccc(-c4ccc5c(=O)cc(N6CCOCC6)oc5c4)cc3)nc2n1C1CCCC1.Cl |  |  | BALB/c mouse, plasma | oral, 20 mg/kg | Cmax | 3300 ng/mL |
| COC(=O)N[C@H](C(=O)N1CCC[C@H]1c1nc(-c2ccc3c(c2)O[C@@H](c2ccccc2)n2c-3cc3cc(-c4c[nH]c([C@@H]5CCCN5C(=O)[C@@H](NC(=O)OC)C(C)C)n4)ccc32)c[nH]1)C(C)C | BHK-21 | cell growth or viability, CCK-8 |  | 48 h | CC50 | > 600 µM |
| CCCSc1ccc2nc(NC(=O)OC)[nH]c2c1 | Vero | cell growth or viability, MTT |  | 72 h | CC50 | > 200 µM |
| C#CCC(Cc1cnc2nc(N)nc(N)c2n1)c1ccc(C(=O)N[C@@H](CCC(=O)O)C(=O)O)cc1 (some centres unmarked) | BHK-21 | cell growth or viability, CCK-8 |  | 48 h | CC50 | 104 µM |
| NS(=O)(=O)c1ccc(-c2ccc(Nc3ccc(F)c(Cl)c3)cc2)cc1 | BHK-21 | cell growth or viability, MTT |  | 100 µM | viability | 75% |
